{"source": "ChEMBL document CHEMBL1250469", "about": "“Design, synthesis, and biological evaluation of ketoprofen analogs as potent cyclooxygenase-2 inhibitors” (Bioorg Med Chem, 2010)", "data": [{"organism": "Ovis aries", "assay": "Selectivity index, ratio of IC50 for sheep COX1 to IC50 for COX2", "in_short": "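Ratio of IC50 for COX-1 to IC50 for COX-2. Both come from the ovine chemiluminescent COX assay, with arachidonic acid as substrate and a naphthalene hydrazide luminescence read-out. Each IC50 is the mean of two determinations.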", "values": [{"smiles": "CC(=O)Nc1ccc(-c2cc(C(=O)O)c3cccc(C(=O)c4ccccc4)c3n2)cc1", "Ratio IC50": 115}, {"smiles": "[N-]=[N+]=Nc1ccc(-c2cc(C(=O)O)c3cc(C(=O)c4ccccc4)ccc3n2)cc1", "Ratio IC50": "> 1300"}, {"smiles": "CS(=O)(=O)c1ccc(-c2cc(C(=O)O)c3cccc(C(=O)c4ccccc4)c3n2)cc1", "Ratio IC50": 231}, {"smiles": "CS(=O)(=O)c1ccc(-c2cc(C(=O)O)c3cc(C(=O)c4ccccc4)ccc3n2)cc1", "Ratio IC50": 317}, {"smiles": "CC(=O)Nc1ccc(-c2cc(C(=O)O)c3cc(C(=O)c4ccccc4)ccc3n2)cc1", "Ratio IC50": 256}, {"smiles": "[N-]=[N+]=Nc1ccc(-c2cc(C(=O)O)c3cccc(C(=O)c4ccccc4)c3n2)cc1", "Ratio IC50": 1150}]}]}
